The target in data set [1] is T1, Glucocorticoid receptor (Homo sapiens, UniProt P04150).
T1 sequence (P04150 whole entry): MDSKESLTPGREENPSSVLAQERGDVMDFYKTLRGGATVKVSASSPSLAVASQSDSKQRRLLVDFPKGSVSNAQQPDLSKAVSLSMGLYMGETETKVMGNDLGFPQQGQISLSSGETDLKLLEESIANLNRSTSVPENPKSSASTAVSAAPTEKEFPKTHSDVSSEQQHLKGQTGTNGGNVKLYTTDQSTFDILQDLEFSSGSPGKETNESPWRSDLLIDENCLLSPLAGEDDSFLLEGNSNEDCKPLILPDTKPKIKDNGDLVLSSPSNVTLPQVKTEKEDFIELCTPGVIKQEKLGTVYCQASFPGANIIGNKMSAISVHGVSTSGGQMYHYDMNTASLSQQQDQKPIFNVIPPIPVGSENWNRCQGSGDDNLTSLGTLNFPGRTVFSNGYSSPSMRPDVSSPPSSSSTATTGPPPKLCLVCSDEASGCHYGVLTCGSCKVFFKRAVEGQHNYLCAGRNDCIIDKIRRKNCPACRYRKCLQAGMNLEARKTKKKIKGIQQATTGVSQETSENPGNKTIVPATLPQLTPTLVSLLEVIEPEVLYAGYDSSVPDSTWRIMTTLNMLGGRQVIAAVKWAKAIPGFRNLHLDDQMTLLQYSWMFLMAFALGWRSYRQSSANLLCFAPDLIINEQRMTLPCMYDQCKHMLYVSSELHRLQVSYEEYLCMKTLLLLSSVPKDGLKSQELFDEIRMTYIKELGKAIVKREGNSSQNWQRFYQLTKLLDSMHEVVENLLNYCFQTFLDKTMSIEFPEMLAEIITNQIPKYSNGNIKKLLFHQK
As to the kind of experiment: Antagonist activity at glucocorticoid receptor in human HepG2 cells assessed as inhibition of dexamethasone-induced tyrosine amino transferase activity preincubated for 30 mins followed by dexamethasone addition measured after 20 hrs. The class given is cell-based.

Data set [2] can be described thus: Cmax in Sprague-Dawley CD-1 rat plasma at 5 mg/kg, po administered through gavage measured up to 24 hrs by LC/MS analysis. The class given is ADME, organism-based. Set-up: dose 5 mg/kg, route oral. In a few lines: (§1)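 Jugular-catheterized male Sprague Dawley CD-1 rats (220-250g). Oral arm: five rats, 5mg/kg gavage, 1mg/mL in DMSO:0.5% methylcellulose 10:90, 5mL/kg, sampled pre-dose and 0.25-24 h. i.v. arm: three rats, 1mg/kg, 0.5mg/mL in DMSO:PEG400:propylene glycol 10:45:45, sampled pre-dose and 0.08-24 h. Plasma by LC/MS.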

The nature of data set [3]: AUC in Sprague-Dawley CD-1 rat plasma at 5 mg/kg, po administered through gavage measured up to 24 hrs by LC/MS analysis. Set-up: dose 5 mg/kg, time < 24 hr, route oral. The class given is ADME, organism-based. In a few lines:
as §1

Data set [4] can be described thus: Oral bioavailability in Sprague-Dawley CD-1 rat plasma at 5 mg/kg administered through gavage measured up to 24 hrs by LC/MS analysis. The format is ADME, organism-based. The procedure, abridged:
as §1

The nature of data set [5]: Cmax in Sprague-Dawley CD-1 rat plasma at 3 mg/kg, po administered as cassette dose via gavage measured up to 24 hrs by LC/MS analysis. The format is ADME, organism-based. Further details: dose 3 mg/kg, route oral. In a few lines: (§2)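 Three male Sprague Dawley CD-1 rats (220-250g) with jugular vein catheters; three test compounds plus a reference dosed together by oral gavage, 3mg/kg each, in DMSO:0.5% methylcellulose 10:90 (0.6mg/mL per compound), 5mL/kg. Plasma sampled pre-dose and at 0.25, 0.5, 1, 2, 4, 6, 8, 24 h; LC/MS.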

Data set [6] in a line: AUC in Sprague-Dawley CD-1 rat plasma at 3 mg/kg, po administered as cassette dose via gavage measured up to 24 hrs by LC/MS analysis. The class given is ADME, organism-based. Further details: time < 24 hr, dose 3 mg/kg, route oral. The procedure, abridged:
as §2

Data set [7] is described as follows: Oral bioavailability in monkey plasma at 20 mg/kg measured up to 24 hrs by LC/MS analysis. The format is ADME, organism-based, Macaca mulatta. The note with it: rhesus monkey. In a few lines: (§3)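 Monkey i.v./p.o. study: oral 20mg/kg in 10% DMSO, 0.1% Tween 80, 0.5% hydroxypropylmethylcellulose in water; i.v. dose 1mg/kg.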
A short description of data set [8]: Cmax in monkey plasma at 20 mg/kg, po measured up to 24 hrs by LC/MS analysis. The format is ADME, organism-based, Macaca mulatta. Set-up: dose 20 mg/kg, route oral. The note with it: rhesus monkey. The procedure, abridged:
as §3

Data set [9] is described as follows: AUC in monkey plasma at 20 mg/kg, po measured up to 24 hrs by LC/MS analysis. The format is ADME, organism-based, Macaca mulatta. Further details: dose 20 mg/kg, time < 24 hr, route oral. The note with it: rhesus monkey. In a few lines: as §3
The test system of data set [10] is Rattus norvegicus. The experiment in a line: In vivo antagonist activity at glucocorticoid receptor in Sprague-Dawley rat assessed as reduction in cortisone-induced plasma glucose levels at 30 mg/kg, po bid via gavage for 6 days pretreated for 12 hrs followed by cortisone 21-acetate treatment measured 24 hrs after last cortisone 21-acetate treatment. The class given is functional, organism-based. The procedure, abridged:
(§4)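 Male Sprague Dawley rats (200-250g), 3-day vehicle baseline, groups of eight. Compound as suspension in DMSO:Tween 80:0.5% HPMC 10:0.1:89.9, oral gavage twice daily for 6 days; cortisone 21-acetate 30mg/kg s.c. daily in 1% methylcellulose. Tail-vein blood 24 h after last cortisone (12 h after last compound); glucose by clinical reagent, insulin by ultrasensitive rat ELISA.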

For data set [11], the system named is Rattus norvegicus. As to the kind of experiment: In vivo antagonist activity at glucocorticoid receptor in Sprague-Dawley rat cortisone model of exogenous Cushing's syndrome assessed as inhibition of plasma insulin levels at 30 mg/kg, po bid via gavage for 6 days pretreated for 12 hrs followed by cortisone 21-acetate treatment measured 24 hrs after last cortisone 21-acetate treatment. The class given is functional, organism-based. In a few lines: as §4

The target in data set [12] is T1, Glucocorticoid receptor. The experiment in a line: Displacement of fluormone GS Red from human glucocorticoid receptor after 4 hrs by fluorescence polarization assay.

Data on seven compounds can be found in ChEMBL document CHEMBL4049426, “Identification of the Clinical Candidate (R)-(1-(4-Fluorophenyl)-6-((1-methyl-1H-pyrazol-4-yl)sulfonyl)-4,4a,5,6,7,8-hexahydro-1H-pyrazolo[3,4-g]isoquinolin-4a-yl)(4-(trifluoromethyl)pyridin-2-yl)methanone (CORT125134): A Selective Glucocorticoid Receptor (GR) Antagonist” (J Med Chem, 2017).

Activity calls are given as the source filed them. The rule behind the calls is not given here.

For `Cn1ncc(S(=O)(=O)N2CC[C@H]3Cc4c(cnn4-c4ccc(F)cc4)C[C@]3(C(=O)c3cc(C(F)(F)F)ccn3)C2)n1` [EXICORILANT], the Ki on Glucocorticoid receptor [1] is 12 nM. This compound displayed a Cmax in data set [2] of 1260 ng/mL. Moreover, in data set [3], the AUC at 24 h was 9420 ng·h/mL. In data set [4], the bioavailability is 100%.
For the compound `Cn1ccc(S(=O)(=O)N2CCC3=Cc4c(cnn4-c4ccc(F)cc4)C[C@]3(C(=O)c3cc(C(F)(F)F)ccn3)C2)n1`, the Cmax in data set [5] was 291 ng/mL; in data set [2] it was 510 ng/mL. Besides, the Ki at Glucocorticoid receptor [1] came out at 6.6 nM. Besides, the figures for the AUC at 24 h in data set [6] and in data set [3] were 863 ng·h/mL and 986 ng·h/mL, respectively. This compound also gave a bioavailability in data set [4] of 68%.
Take `Cn1nccc1S(=O)(=O)N1CCC2=Cc3c(cnn3-c3ccc(F)cc3)C[C@]2(C(=O)c2cc(C(F)(F)F)ccn2)C1`: the values for the bioavailability in data set [7] and in data set [4] were 1% and 62%, respectively. Besides, the Cmax in [5] was determined as 239 ng/mL; in data set [8], 16 ng/mL; in [2], 528 ng/mL. For the same compound, the AUC at 24 h in data set [9] is 217 ng·h/mL; in [6] it was 967 ng·h/mL; in data set [3], 1560 ng·h/mL. Further, at Glucocorticoid receptor [1], the Ki was found to be 11 nM.
Regarding `CCn1nccc1S(=O)(=O)N1CCC2=Cc3c(cnn3-c3ccc(F)cc3)C[C@]2(C(=O)c2cc(C(F)(F)F)ccn2)C1`, the bioavailability in data set [7] was 1.5%; in data set [4], 52%. The Cmax in data set [8] is 20.8 ng/mL; in data set [2] it was 511 ng/mL. Besides, the AUC at 24 h amounted to 193 ng·h/mL in [9] and 1530 ng·h/mL in [3]. Also, the Ki at Glucocorticoid receptor [1] stood at 10 nM.
Consider `CC#C[C@]1(O)CC[C@H]2[C@@H]3CCC4=CC(=O)CCC4=C3[C@@H](c3ccc(N(C)C)cc3)C[C@@]21C`, for which the inhibition entry in the data set with Rattus norvegicus [10] and in the data set on Rattus norvegicus [11] was “Active” in each case.
`N#Cc1cccc(S(=O)(=O)N2CCC3=Cc4c(cnn4-c4ccc(F)cc4)C[C@]3(C(=O)c3cc(C(F)(F)F)ccn3)C2)c1`: in data set [5], the Cmax amounted to 20 ng/mL. Besides, the Ki at Glucocorticoid receptor [1] worked out at 4.8 nM; on Glucocorticoid receptor [12], 0.32 nM. Moreover, the AUC at 24 h in [6] was determined as 49 ng·h/mL.
In turn, `O=C(c1nccs1)[C@]12Cc3cnn(-c4ccc(F)cc4)c3C=C1CCN(S(=O)(=O)c1ccc(Cl)c(Cl)c1)C2` yielded a Cmax in data set [5] of 197 ng/mL. Besides, the Ki amounted to 16 nM on Glucocorticoid receptor [1] and 0.59 nM at Glucocorticoid receptor [12]. Further, the AUC at 24 h in data set [6] came to 1220 ng·h/mL.

A word on the Ki: it is the equilibrium dissociation constant of an inhibitor or competing ligand from its target. What is called Cmax is the maximum level reached in the sampled fluid or tissue. For orientation: AUC means the area under the concentration-time curve, a measure of exposure. As a reminder, the bioavailability is the share of a dose that reaches the circulation, judged against a reference dose that is usually intravenous.
